Measured values taken from ChEMBL document CHEMBL1148492, “Synthesis and structure-activity relationship study of potent cytotoxic analogues of the marine alkaloid Lamellarin D” (2006).
Activity calls are given as the source filed them. The rule behind the calls is not given here.

Tests used:
MDA-MB-231 [1] = experiment: Antiproliferative activity against human MDA-MB-231 cell line after 72 hrs by SRB assay at 10 ug/mL; format: functional, cell-based
HT-29 [2] = experiment: Antiproliferative activity against human HT29 cell line after 72 hrs by SRB assay at 10 ug/mL; format: functional, cell-based
A549 [3] = experiment: Antiproliferative activity against human A549 cell line after 72 hrs by SRB assay at 10 ug/mL; format: functional, cell-based
MDA-MB-231 [4] = experiment: Antiproliferative activity against human MDA-MB-231 cell line after 72 hrs by SRB assay; format: functional; details: MDA-MB-231, 72 h
In short: (§1)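 Cells seeded at 5×10³/well in RPMI and allowed to attach in drug-free medium for 18 h. Compounds were added in DMSO/H2O (3:7) and exposure was continuous for 72 h. Cells were then fixed with cold 50% TCA for 60 min at 4°C, stained with 0.4% SRB in 1% acetic acid for 10 min at room temperature, solubilized in Tris, and OD was read at 490 nm. GI50 was derived from 100×[(T−T0)/(C−T0)]=50.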

A549 [5] = experiment: Antiproliferative activity against human A549 cell line after 72 hrs by SRB assay; format: functional; details: A549, 72 h; in short: as §1
HT-29 [6] = experiment: Antiproliferative activity against human HT29 cell line after 72 hrs by SRB assay; format: functional; details: HT-29, 72 h; in short: as §1

SMILES | Activity (MDA-MB-231 [1]) | Activity (HT-29 [2]) | Activity (A549 [3]) | GI50 (MDA-MB-231 [4]) [µM] | GI50 (A549 [5]) [µM] | GI50 (HT-29 [6]) [µM]
COC(=O)c1c(-c2cc(OC)c(O)cc2OC)c(-c2ccc(O)c(OC)c2)c2c3cc(OC)c(O)cc3ccn12 | inactive | inactive | inactive | – | – | –
COC(=O)c1c(-c2cccs2)c(-c2cccs2)c2c3cc(OC)c(O)cc3ccn12 | – | inactive | – | 19.7 | 20.4 | –
COC(=O)c1c(-c2cccc(O)c2)c(-c2cccc(O)c2)c2c3cc(OC)c(O)cc3ccn12 | – | – | – | 7.2 | 6.3 | 18.4
COc1cc(-c2c3c4cc(OC)c(O)cc4oc(=O)c3n3ccc4cc(O)c(OC)cc4c23)ccc1O [LAMELLARIN D] | – | – | – | 0.25 | 0.2 | 5.1
COC(=O)c1c(-c2ccc(N(C)C)cc2)c(-c2ccc(N(C)C)cc2)c2n1CCc1cc(O)c(OC)cc1-2 | – | inactive | inactive | 13.7 | – | –
COC(=O)c1c(-c2cc(OC)c(OC)c(OC)c2)c(-c2cc(OC)c(OC)c(OC)c2)c2c3cc(OC)c(O)cc3ccn12 | inactive | inactive | inactive | – | – | –
COC(=O)c1c(-c2ccc(OC)c(OC)c2)c(-c2ccc(O)c(OC)c2)c2c3cc(OC)c(O)cc3ccn12 | inactive | inactive | inactive | – | – | –
COC(=O)c1c(-c2cc(OC)c(O)cc2OC)c(-c2ccc(O)c(OC)c2)c2n1CCc1cc(O)c(OC)cc1-2 | – | inactive | – | 7.6 | 8.9 | –
COC(=O)c1cc(-c2cc(OC)ccc2OC)c2c3cc(OC)c(O)cc3ccn12 | – | inactive | – | 19.9 | 13.3 | –
COC(=O)c1c(-c2ccc(OC(F)(F)F)cc2)c(-c2ccc(OC(F)(F)F)cc2)c2c3cc(OC)c(O)cc3ccn12 | inactive | inactive | inactive | – | – | –
COC(=O)c1c(-c2cc(OC)c(OC(C)C)cc2OC(C)C)c(-c2ccc(OC(C)C)c(OC)c2)c2n1CCc1cc(OC(C)C)c(OC)cc1-2 | inactive | inactive | inactive | – | – | –
COC(=O)c1c(-c2ccc(OC(F)(F)F)cc2)c(-c2ccc(OC(F)(F)F)cc2)c2n1CCc1cc(O)c(OC)cc1-2 | inactive | inactive | inactive | – | – | –
COC(=O)c1c(-c2ccc(OC)c(OC)c2)c(-c2ccc(OC)c(OC)c2)c2n1CCc1cc(O)c(OC)cc1-2 | – | inactive | – | 7.7 | 11.2 | –
COC(=O)c1c(-c2cccs2)c(-c2cccs2)c2n1CCc1cc(OC(C)C)c(OC)cc1-2 | inactive | inactive | inactive | – | – | –
COC(=O)c1cc(-c2cc(OC)c(OC)c(OC)c2)c2c3cc(OC)c(O)cc3ccn12 | inactive | inactive | inactive | – | – | –
COC(=O)c1c(-c2cccc([N+](=O)[O-])c2)c(-c2cccc([N+](=O)[O-])c2)c2c3cc(OC)c(O)cc3ccn12 | – | – | inactive | 18.3 | – | 8.9
COC(=O)c1c(-c2ccc(OC)cc2)c(-c2ccc(OC)cc2)c2n1CCc1cc(O)c(OC)cc1-2 | – | – | – | 14.4 | 9.2 | 10.3
COC(=O)c1c(-c2ccc(OC)c(OC)c2)c(-c2ccc(OC)c(OC)c2)c2n1CCc1cc(OC(C)C)c(OC)cc1-2 | – | – | – | 0.98 | 0.81 | 1
COC(=O)c1c(-c2ccc(O)c(OC)c2)c(-c2ccc(O)c(OC)c2)c2n1CCc1cc(O)c(OC)cc1-2 | – | inactive | – | 8.5 | 14.3 | –
COC(=O)c1cc(-c2cc(OC)ccc2OC)c2n1CCc1cc(O)c(OC)cc1-2 | – | inactive | inactive | 12.7 | – | –
COC(=O)c1c(-c2ccc(O)cc2)c(-c2ccc(O)cc2)c2c3cc(OC)c(O)cc3ccn12 | – | – | – | 4.1 | 3.5 | 9.8
COC(=O)c1cc(-c2ccc(O)c(OC)c2)c2n1CCc1cc(OC(C)C)c(OC)cc1-2 | – | – | – | 19 | 20.3 | 18.1
COC(=O)c1c(-c2ccc(O)cc2O)c(-c2cccc(O)c2)c2c3cc(OC)c(O)cc3ccn12 | – | inactive | – | 10.6 | 20.8 | –

SMILES | Activity (MDA-MB-231 [1]) | Activity (HT-29 [2]) | Activity (A549 [3]) | GI50 (MDA-MB-231 [4]) [µM] | GI50 (A549 [5]) [µM] | GI50 (HT-29 [6]) [µM]
COC(=O)c1cc(-c2ccc(OC(C)C)c(OC)c2)c2n1CCc1cc(OC(C)C)c(OC)cc1-2 | inactive | inactive | inactive | – | – | –
COC(=O)c1cc(-c2ccc(O)c(OC)c2)c2n1CCc1cc(O)c(OC)cc1-2 | – | – | – | 22.3 | 14.2 | 18
COC(=O)c1c(-c2cc(OC)c(OC)c(OC)c2)c(-c2cc(OC)c(OC)c(OC)c2)c2n1CCc1cc(OC(C)C)c(OC)cc1-2 | inactive | – | – | – | 67.9 | 34
COC(=O)c1cc(-c2ccc(O)c(OC)c2)c2c3cc(OC)c(O)cc3ccn12 | – | – | – | 11.2 | 10.9 | 23.9
COC(=O)c1c(-c2ccc(O)cc2)c(-c2ccc(O)cc2)c2n1CCc1cc(O)c(OC)cc1-2 | inactive | inactive | inactive | – | – | –
COC(=O)c1c(-c2ccc(O)cc2)c(-c2ccc(O)c(OC)c2)c2c3cc(OC)c(O)cc3ccn12 | – | – | – | 15 | 9.8 | 10.1
COC(=O)c1c(-c2cccc([N+](=O)[O-])c2)c(-c2cccc([N+](=O)[O-])c2)c2n1CCc1cc(O)c(OC)cc1-2 | – | – | – | 10.1 | 18 | 11.3
COC(=O)c1c(-c2ccc(O)cc2O)c(-c2cccc(O)c2)c2n1CCc1cc(O)c(OC)cc1-2 | inactive | inactive | inactive | – | – | –
COC(=O)c1cc(-c2ccc(N(C)C)cc2)c2n1CCc1cc(O)c(OC)cc1-2 | inactive | inactive | inactive | – | – | –
COC(=O)c1c(-c2ccc(OC)cc2)c(-c2ccc(OC)cc2)c2c3cc(OC)c(O)cc3ccn12 | – | – | inactive | 9.9 | – | 9.7
COC(=O)c1cc(-c2ccc(N(C)C)cc2)c2n1CCc1cc(OC(C)C)c(OC)cc1-2 | inactive | inactive | inactive | – | – | –
COC(=O)c1c(-c2ccc(OC)c(OC)c2)c(-c2ccc(OC)c(OC)c2)c2c3cc(OC)c(O)cc3ccn12 | inactive | inactive | inactive | – | – | –
COC(=O)c1c(-c2cccs2)c(-c2cccs2)c2c3cc(OC)c(OC(C)C)cc3ccn12 | inactive | inactive | inactive | – | – | –
COC(=O)c1c(-c2cc(OC)c(O)cc2O)c(-c2ccc(O)c(OC)c2)c2n1CCc1cc(O)c(OC)cc1-2 | – | – | – | 3.1 | 5 | 17.1
COC(=O)c1cc(-c2cccs2)c2c3cc(OC)c(O)cc3ccn12 | – | inactive | inactive | 26.3 | – | –
COC(=O)c1c(-c2cc(OC)c(O)cc2O)c(-c2ccc(O)c(OC)c2)c2c3cc(OC)c(O)cc3ccn12 | – | – | – | 0.71 | 0.45 | 7.9
COC(=O)c1cc(-c2cc(OC)c(OC)c(OC)c2)c2n1CCc1cc(OC(C)C)c(OC)cc1-2 | inactive | inactive | inactive | – | – | –
COC(=O)c1c(-c2cc(OC)c(OC(C)C)cc2OC(C)C)c(-c2ccc(OC(C)C)c(OC)c2)c2c3cc(OC)c(OC(C)C)cc3ccn12 | inactive | – | inactive | – | – | 13.6
COC(=O)c1c(-c2ccc(O)c(OC)c2)c(-c2ccc(O)c(OC)c2)c2n1CCc1cc(OC(C)C)c(OC)cc1-2 | – | – | – | 7.1 | 14.7 | 6.9
COC(=O)c1c(-c2ccc(O)c(OC)c2)c(-c2ccc(O)c(OC)c2)c2c3cc(OC)c(O)cc3ccn12 | – | – | – | 7.5 | 7.1 | 8.1
COC(=O)c1c(-c2ccc(OC)c(OC)c2O)c(-c2cccc(O)c2)c2n1CCc1cc(O)c(OC)cc1-2 | – | inactive | – | 15.7 | 14.7 | –
COC(=O)c1c(-c2cc(O)c(O)cc2O)c(-c2cc(OC)ccc2OC)c2c3cc(OC)c(O)cc3ccn12 | – | – | – | 3.2 | 4.7 | 7.1
COC(=O)c1c(-c2cc(O)c(O)cc2O)c(-c2cc(OC)ccc2OC)c2n1CCc1cc(O)c(OC)cc1-2 | – | – | – | 10.5 | 13.7 | 8.4
